# From PubChem
# SUMO1-SIM PPI: modulators of human SUMO1-mediated protein-protein interactions | P63165 | SUMO1 binding to a labelled peptide, TR-FRET, 1 h | inhibition, % at 20 µM | actives 0.33% (n = 360,000) | AID 602429; in the data active = inhibition above about 37%
# Target sequence (P63165 whole entry, looked up): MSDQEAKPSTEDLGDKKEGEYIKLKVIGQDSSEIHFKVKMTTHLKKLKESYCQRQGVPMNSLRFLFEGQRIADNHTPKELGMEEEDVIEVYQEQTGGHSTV
# LMPTP block: blocks human LMPTP phosphatase; P24666; inhibition, % at 20 µM; recombinant LMPTP-A, OMFP fluorogenic substrate, fluorescence intensity; actives 0.22% (n = 360,000); AID 651560;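 active = compounds that cut the enzyme signal by at least half of the control window in the single-dose screen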
#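 Test system – LMPTP-A enzyme · Amount – LMPTP-A at 0.625 nM final in the reaction · Buffer or medium – Bis-Tris pH 6.0, DTT, detergent · Reagent – OMFP 400 µM · Doses – single 20 µM dose · Schedule – reaction 50 min, room temperature, dark · Detection – fluorescence intensity of OMFP turnover product · Evaluation – percent inhibition versus substrate-only and uninhibited controls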
# DNMT1 inh: inhibitors of human DNMT1; AID 588458; actives 0.83% (n = 360,000); DNMT1 molecular beacon, Hinp1I cleavage, fluorescence; P26358; inhibition (reported as % activation of signal), % at 10 µM; in the data active = inhibition above about 50%
# STEP block: inhibitors of human striatal-enriched phosphatase STEP; P54829; inhibition, % at 20 µM; actives 0.25% (n = 360,000); recombinant STEP, OMFP fluorogenic substrate, fluorescence;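 active = inhibition at 20 µM, scaled per plate between control wells, above about 37%, limit read from the data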
#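 Material: STEP (striatal-enriched tyrosine phosphatase) enzyme, cell-free; Compound dosing: 20 µM single dose in 1% DMSO; Technique: fluorescence read at 480 nm ex / 540 nm em; Times: reaction 20 min, ambient temperature; Medium: 50 mM Bis-Tris pH 6.0 with 2.5 mM DTT and 0.005% Tween 20; Also added: OMFP at 25 µM.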
# CSN deneddyl inh: CSN deneddylation inhibition; Q92905; Purified CSN, SCF-Nedd8-OG deneddylation, fluorescence polarization; inhibition, % at 12.5 µM; actives 0.38% (n = 360,000); AID 651999;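 active = pattern-corrected inhibition above about 35%, with an unprinted fluorescence ratio check between 0.5 and 1.5, limit read from the data, passing the limit was not always enough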
# Target sequence (Q92905 whole entry, looked up, one chain of several): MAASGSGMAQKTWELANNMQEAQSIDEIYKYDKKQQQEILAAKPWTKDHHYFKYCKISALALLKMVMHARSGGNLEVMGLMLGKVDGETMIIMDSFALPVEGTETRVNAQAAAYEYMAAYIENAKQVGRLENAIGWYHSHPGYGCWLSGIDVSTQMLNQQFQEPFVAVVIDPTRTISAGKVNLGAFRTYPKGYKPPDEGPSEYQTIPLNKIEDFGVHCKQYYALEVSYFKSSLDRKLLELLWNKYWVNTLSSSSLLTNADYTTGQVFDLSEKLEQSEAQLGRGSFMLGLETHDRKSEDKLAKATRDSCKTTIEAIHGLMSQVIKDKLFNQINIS
#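 Assay system: purified human Csn5 enzyme expressed in HEK293T cells; Input: 0.24 nM Csn5 enzyme, final concentration; Reagent: 10 nM SCFSkp2-Nedd8OG; Compound dosing: 12.5 µM single point; Times: reaction 90 min, room temperature; Technique: fluorescence polarization readout.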
# Scp1 inh: Scp-1 (human) phosphatase inhibition | inhibition, % at 20 µM | actives 0.88% (n = 340,000) | Recombinant Scp1, phosphopeptide, malachite green phosphate absorbance | Q9GZU7;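 active = inhibition above about 50% at 20 µM, limit read from the data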
# Target sequence (Q9GZU7 76-261 limits assumed): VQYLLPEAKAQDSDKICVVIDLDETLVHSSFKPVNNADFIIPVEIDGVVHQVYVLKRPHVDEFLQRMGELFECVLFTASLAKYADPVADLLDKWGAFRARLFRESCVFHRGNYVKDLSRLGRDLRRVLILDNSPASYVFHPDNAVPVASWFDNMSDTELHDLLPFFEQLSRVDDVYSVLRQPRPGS
#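 Material – SCP-1 phosphatase catalytic domain, residues 76-261 · Buffer or medium – Acidic Tris acetate buffer with magnesium and detergent · Also added – Phospho 17-mer peptide substrate · Compound – single 20 µM dose, 1% DMSO · Times – 45 min room-temperature reaction, 5 min colour, 30 min stabiliser · Technique – Phosphate-binding colour reagent, absorbance read at 630 nm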
# Numbers stand for hits; . = inactive; / = not tested or not shown. Sampled rows, rich in hits. Any-hit rate of the full collection: about 2%.
SMILES,SUMO1-SIM PPI,LMPTP block,DNMT1 inh,STEP block,CSN deneddyl inh,Scp1 inh
CCCCN(C(=O)C1CC1)C1CCS(=O)(=O)C1 (stereo not drawn),.,.,.,.,.,.
Cc1ccc(NC(=O)c2cccc(S(=O)(=O)N3CCc4ccccc4C3)c2)nc1,.,.,.,.,.,.
COc1ccccc1C(=O)O[C@H]1[C@H](Cc2ccccc2)NS(=O)(=O)[C@H]2C[C@@H]3C=C[C@]12O3,.,.,.,.,.,.
COc1ccc(/C(C)=N/Nc2ccccc2Cl)c(O)c1,58.2,.,.,.,.,.
CCN(CC)C(=O)c1ncn(C)c1C(=O)N(CC)CC,.,.,.,.,.,92
Oc1cc2c(cc1O)C1c3ccc(O)c(O)c3OCC1(O)C2 (stereo not drawn),.,.,.,.,.,61
CO[C@@]1(NC(=O)CSCC#N)C(=O)N2C(C(=O)O)=C(CSc3nnnn3C)CS[C@@H]21,.,.,66,.,.,65
Cc1nc2c(c(=O)n1CCC1=CCCCC1)c1nc3ccccc3nc1n2/N=C/c1ccccc1,.,.,.,.,.,.
N=C1CCC(=N)c2c1c(O)c1ccccc1c2O,44.4,.,75.6,.,.,.
COc1cccc(C2CCCN2Cc2nc(-c3cnccn3)no2)c1 (stereo not drawn),.,.,.,.,.,.
O=C1C(=Cc2cn(-c3ccccc3)nc2-c2ccc(OCc3ccc(Cl)cc3)cc2)SC(=S)N1CCS(=O)(=O)O,110,94,.,.,80,/
CCn1c2ccccc2c2cc(NC(=O)COC(=O)c3ccc(NC(=O)CC#N)cc3)ccc21,.,.,.,.,43,.
COCCNc1nc(NCc2cccc(OC)c2)c2sccc2n1,.,.,.,.,.,/
Fc1cc(Cl)cc2ccc(-c3ccccc3)nc12,.,.,.,.,103,/
Cc1cccc(OCCC(=O)Nc2ccc(F)c(Cl)c2)c1,.,.,.,.,.,.
O=C1C(=Cc2cn(-c3ccccc3)nc2-c2ccc(OCc3ccccc3F)cc2)SC(=S)N1CCS(=O)(=O)O,88,89,.,.,.,/
CCOC(=O)c1sc(NC(=O)CSc2n[nH]c(-c3ccncc3)n2)c(C#N)c1C,.,.,.,.,.,.
O=Nc1ccc(NOC(=O)c2ccccc2Br)cc1,.,.,.,.,.,.
O=C(NCCN1CCN(c2cccc(Cl)c2)CC1)c1ccc(CSc2nc3ccncc3[nH]2)cc1,.,83,.,.,.,.
O=C(C[C@H]1C=C[C@@H](NS(=O)(=O)c2ccccc2)[C@@H](CO)O1)NCc1ccc(Cl)c(Cl)c1,.,.,/,/,.,/
OC1(c2ccccc2)CN(c2ccccc2)C2=[N+]1CCS2 (stereo not drawn),.,.,.,.,.,.
COc1ccc(NS(=O)(=O)c2cccc(C(=O)N/N=C/c3ccc(O)cc3)c2)cc1,62.5,.,.,.,.,.
O=C(NCCc1ccccc1Cl)c1cc(COc2ccc(F)cc2F)on1,.,.,.,.,.,.
Cc1cccc(C)c1NC(=O)C(c1ccc(-c2ccccc2)cc1)n1c(=O)c(-c2ccco2)nc2ccccc21 (stereo not drawn),.,.,/,/,44,/
O=[N+]([O-])c1ccccc1N/N=C/c1c[nH]c2ccccc12,.,.,.,.,.,.
SMILES,SUMO1-SIM PPI,LMPTP block,DNMT1 inh,STEP block,CSN deneddyl inh,Scp1 inh
CC1=C(SCc2ccccc2)C(=O)c2ccccc2C1=O,.,.,76.0,.,.,.
CN1CCN(CCCNC(=O)c2ccc(Cn3c(=S)[nH]c4ccc(Br)cc4c3=O)cc2)CC1,.,.,.,.,.,.
O=C(N/N=C/c1cc(Cl)cc([N+](=O)[O-])c1O)c1ccc2c(c1)OCO2,.,60.1,.,99.4,.,99.2
CCOc1cccc(C(=O)Nc2cccc(-c3nnc(-c4ccc(C)cc4)o3)c2)c1,.,.,66,.,.,.
Cn1c(-c2cccc(F)c2)nc2c1c(=O)[nH]c(=O)n2Cc1ccccc1,.,.,.,.,.,.
O=[N+]([O-])c1cc(/C=N/Nc2nc3ccccc3[nH]2)c(O)cc1O,/,/,/,/,/,56
N#CC1(NC(=O)COc2ccc(C(N)=O)cc2)CCCC1,.,.,.,.,.,.
Cc1cc(C)c(NC(=O)CS(=O)CC(=O)Nc2ccc(N3CCOCC3)cc2)c(C)c1 (stereo not drawn),.,.,.,.,.,.
COC(=O)c1c(NC(C)=O)sc2c1CCCCC2,.,.,.,.,104,.
O=C(Nc1ccc(-c2ccc3nncn3n2)cc1)c1ccc(Br)o1,.,.,.,.,64,.
O=C1CC(N2CCC(c3nc4ccccc4o3)CC2)C(=O)N1Cc1cccs1 (stereo not drawn),57,.,.,.,.,.
Cc1cccc(OCC(=O)Nc2ccccc2N2CCN(C)CC2)c1,.,.,.,.,.,.
Cc1cc(C)cc(NC(=O)NN2C(C)CCCC2C)c1 (stereo not drawn),54,.,.,.,.,.
CN(CC(=O)Nc1ccc(Cl)cc1)CC(=O)N1CCc2ccccc21,.,.,.,.,.,/
CCN(C(=O)CSc1cccc[n+]1[O-])C1CCCCC1,.,.,.,.,.,.
Cc1sc(NC(=O)CSc2nnc(-c3ccccc3)o2)c(C#N)c1C,.,.,.,.,.,.
CCNC(=O)c1ccc(NS(=O)(=O)c2ccc3[nH]c(=O)[nH]c3c2)cc1,.,.,.,.,.,.
COc1cc(-c2noc(C)c2/C=C/c2ccc(C(=O)O)cc2)cc(OC)c1OC,.,.,61,.,.,.
Cc1ccc2sc(NC(=O)C3CC3)nc2c1C,.,.,.,.,.,.
Cc1cc2cc(CNC(=O)Nc3cccc(Cl)c3)ccc2n1C,.,.,69,.,.,.
O=C(C1CCCO1)N1CCN(S(=O)(=O)c2cc(C(F)(F)F)ccc2Cl)CC1 (stereo not drawn),.,.,.,.,.,.
C#CCOCCOCCOCCNc1nc(N2CCN(C(=O)CCCCCCCCCCNC(=O)Cn3cc(C[C@@H](C)O)nn3)CC2)nc(N2CCN(C(=O)CCCCCCCCCCNC(=O)[C@H](CCCN=C(N)N)n3cc(C[C@@H](C)CC)nn3)CC2)n1,106,.,.,.,44,.
OC[C@@H]1CN(Cc2ccc(Cl)cc2)C[C@H](n2cnc3c(N4CCN(c5ccccc5)CC4)ncnc32)O1,.,.,.,.,.,/
C[C@]12CCC[C@H](O1)c1c(cc3c(c1O)C(=O)c1c(O)cc(O)cc1C3=O)O2,.,.,.,.,38,.
CN(Cc1c(C(=O)N/N=C/c2cccs2)nnn1-c1nonc1N)c1ccccc1,.,.,.,.,.,.
O=C(NCCN1CCCC1)c1ccc(Cn2c(=S)[nH]c3cc4c(cc3c2=O)OCO4)cc1,.,54,.,.,.,.
